{"source": "ChEMBL document CHEMBL5058577", "about": "“EUbOPEN Chemogenomics Library 2 (Multiplex)” (2022)", "tested_on": "HEK-293T", "experiment": "Multiplex assay against HEK293T", "format": "toxicity, cell-based", "conditions": "human", "procedure,_shortened": "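Phenotypes for tubulin, mitochondrial mass and membrane permeability are expressed as per cents of healthy-nucleus cells. Cells were stained live at seeding with Hoechst33342, BioTracker Green Microtubule Cytoskeleton Dye, MitoTracker Red and Annexin V Alexa Fluor 680, then imaged after compound addition on a CQ1 microscope at 37°C and 5% CO2. Machine-learning gating in CellPathfinder separated Hoechst high-intensity objects from normal cells, divided normal cells by nuclear state (healthy, pyknosed, fragmented) and divided pyknosed cells into mitotic or apoptotic.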", "key": {"[1]": {"conditions": "12 h, 1 µM, compound concentration 1 uM, replicate 1"}, "[2]": {"conditions": "12 h, 1 µM, compound concentration 1 uM, replicate 2"}, "[3]": {"conditions": "12 h, 10 µM, compound concentration 10 uM, replicate 1"}, "[4]": {"conditions": "12 h, 10 µM, compound concentration 10 uM, replicate 2"}, "[5]": {"conditions": "24 h, 1 µM, compound concentration 1 uM, replicate 1"}, "[6]": {"conditions": "24 h, 1 µM, compound concentration 1 uM, replicate 2"}, "[7]": {"conditions": "24 h, 10 µM, compound concentration 10 uM, replicate 1"}, "[8]": {"conditions": "24 h, 10 µM, compound concentration 10 uM, replicate 2"}, "[9]": {"conditions": "48 h, 1 µM, compound concentration 1 uM, replicate 1"}, "[10]": {"conditions": "48 h, 1 µM, compound concentration 1 uM, replicate 2"}, "[11]": {"conditions": "48 h, 10 µM, compound concentration 10 uM, replicate 1"}, "[12]": {"conditions": "48 h, 10 µM, compound concentration 10 uM, replicate 2"}}, "data": [{"compound": "COc1ccccc1N1CCN(CCCCNC(=O)c2ccc3ccccc3c2)CC1.Cl", "values": [{"measurement": "Population Apoptotic (%)", "setting": "[1]", "result": 45, "unit": "%"}, {"measurement": "Population Healthy Nuclei (%)", "setting": "[1]", "result": 81, "unit": "%"}, {"measurement": "Population Hoechst High Intensity Objects (%)", "setting": "[1]", "result": 6, "unit": "%"}, {"measurement": "Population Mitochondria Different-Phenotype (%)", "setting": "[1]", "result": 53, "unit": "%"}, {"measurement": "Population Mitotic Cells (%)", "setting": "[1]", "result": 54, "unit": "%"}, {"measurement": "Population Normal (%)", "setting": "[1]", "result": 93, "unit": "%"}, {"measurement": "Population Tubulin-Different-Phenotype (%)", "setting": "[1]", "result": 41, "unit": "%"}, {"measurement": "Total Cell Count", "setting": "[1]", "result": 430}, {"measurement": "Population Apoptotic (%)", "setting": "[2]", "result": 36, "unit": "%"}, {"measurement": "Population Healthy Nuclei (%)", "setting": "[2]", "result": 79, "unit": "%"}, {"measurement": "Population Hoechst High Intensity Objects (%)", "setting": "[2]", "result": 5, "unit": "%"}, {"measurement": "Population Mitochondria Different-Phenotype (%)", "setting": "[2]", "result": 76, "unit": "%"}, {"measurement": "Population Mitotic Cells (%)", "setting": "[2]", "result": 63, "unit": "%"}, {"measurement": "Population Normal (%)", "setting": "[2]", "result": 94, "unit": "%"}, {"measurement": "Population Tubulin-Different-Phenotype (%)", "setting": "[2]", "result": 35, "unit": "%"}, {"measurement": "Total Cell Count", "setting": "[2]", "result": 354}, {"measurement": "Population Apoptotic (%)", "setting": "[3]", "result": 71, "unit": "%"}, {"measurement": "Population Healthy Nuclei (%)", "setting": "[3]", "result": 69, "unit": "%"}, {"measurement": "Population Hoechst High Intensity Objects (%)", "setting": "[3]", "result": 16, "unit": "%"}, {"measurement": "Population Mitochondria Different-Phenotype (%)", "setting": "[3]", "result": 90, "unit": "%"}, {"measurement": "Population Mitotic Cells (%)", "setting": "[3]", "result": 28, "unit": "%"}, {"measurement": "Population Normal (%)", "setting": "[3]", "result": 83, "unit": "%"}, {"measurement": "Population Tubulin-Different-Phenotype (%)", "setting": "[3]", "result": 75, "unit": "%"}, {"measurement": "Total Cell Count", "setting": "[3]", "result": 321}, {"measurement": "Population Apoptotic (%)", "setting": "[4]", "result": 70, "unit": "%"}, {"measurement": "Population Healthy Nuclei (%)", "setting": "[4]", "result": 75, "unit": "%"}, {"measurement": "Population Hoechst High Intensity Objects (%)", "setting": "[4]", "result": 15, "unit": "%"}, {"measurement": "Population Mitochondria Different-Phenotype (%)", "setting": "[4]", "result": 93, "unit": "%"}, {"measurement": "Population Mitotic Cells (%)", "setting": "[4]", "result": 29, "unit": "%"}, {"measurement": "Population Normal (%)", "setting": "[4]", "result": 84, "unit": "%"}, {"measurement": "Population Tubulin-Different-Phenotype (%)", "setting": "[4]", "result": 72, "unit": "%"}, {"measurement": "Total Cell Count", "setting": "[4]", "result": 256}, {"measurement": "Population Apoptotic (%)", "setting": "[5]", "result": 27, "unit": "%"}, {"measurement": "Population Healthy Nuclei (%)", "setting": "[5]", "result": 78, "unit": "%"}, {"measurement": "Population Hoechst High Intensity Objects (%)", "setting": "[5]", "result": 6, "unit": "%"}, {"measurement": "Population Mitochondria Different-Phenotype (%)", "setting": "[5]", "result": 38, "unit": "%"}, {"measurement": "Population Mitotic Cells (%)", "setting": "[5]", "result": 72, "unit": "%"}, {"measurement": "Population Normal (%)", "setting": "[5]", "result": 93, "unit": "%"}, {"measurement": "Population Tubulin-Different-Phenotype (%)", "setting": "[5]", "result": 32, "unit": "%"}, {"measurement": "Total Cell Count", "setting": "[5]", "result": 561}, {"measurement": "Population Apoptotic (%)", "setting": "[6]", "result": 36, "unit": "%"}, {"measurement": "Population Healthy Nuclei (%)", "setting": "[6]", "result": 82, "unit": "%"}, {"measurement": "Population Mitochondria Different-Phenotype (%)", "setting": "[6]", "result": 62, "unit": "%"}, {"measurement": "Population Mitotic Cells (%)", "setting": "[6]", "result": 63, "unit": "%"}, {"measurement": "Population Tubulin-Different-Phenotype (%)", "setting": "[6]", "result": 26, "unit": "%"}, {"measurement": "Total Cell Count", "setting": "[6]", "result": 444}, {"measurement": "Population Apoptotic (%)", "setting": "[7]", "result": 56, "unit": "%"}, {"measurement": "Population Healthy Nuclei (%)", "setting": "[7]", "result": 74, "unit": "%"}, {"measurement": "Population Hoechst High Intensity Objects (%)", "setting": "[7]", "result": 13, "unit": "%"}, {"measurement": "Population Mitochondria Different-Phenotype (%)", "setting": "[7]", "result": 96, "unit": "%"}, {"measurement": "Population Mitotic Cells (%)", "setting": "[7]", "result": 43, "unit": "%"}, {"measurement": "Population Normal (%)", "setting": "[7]", "result": 86, "unit": "%"}, {"measurement": "Population Tubulin-Different-Phenotype (%)", "setting": "[7]", "result": 87, "unit": "%"}, {"measurement": "Total Cell Count", "setting": "[7]", "result": 393}, {"measurement": "Population Apoptotic (%)", "setting": "[8]", "result": 60, "unit": "%"}, {"measurement": "Population Healthy Nuclei (%)", "setting": "[8]", "result": 69, "unit": "%"}, {"measurement": "Population Hoechst High Intensity Objects (%)", "setting": "[8]", "result": 17, "unit": "%"}, {"measurement": "Population Mitochondria Different-Phenotype (%)", "setting": "[8]", "result": 94, "unit": "%"}, {"measurement": "Population Mitotic Cells (%)", "setting": "[8]", "result": 39, "unit": "%"}, {"measurement": "Population Normal (%)", "setting": "[8]", "result": 82, "unit": "%"}, {"measurement": "Population Tubulin-Different-Phenotype (%)", "setting": "[8]", "result": 66, "unit": "%"}, {"measurement": "Total Cell Count", "setting": "[8]", "result": 276}, {"measurement": "Population Apoptotic (%)", "setting": "[9]", "result": 20, "unit": "%"}, {"measurement": "Population Healthy Nuclei (%)", "setting": "[9]", "result": 81, "unit": "%"}, {"measurement": "Population Hoechst High Intensity Objects (%)", "setting": "[9]", "result": 3, "unit": "%"}, {"measurement": "Population Mitochondria Different-Phenotype (%)", "setting": "[9]", "result": 34, "unit": "%"}, {"measurement": "Population Mitotic Cells (%)", "setting": "[9]", "result": 79, "unit": "%"}, {"measurement": "Population Normal (%)", "setting": "[9]", "result": 96, "unit": "%"}, {"measurement": "Population Tubulin-Different-Phenotype (%)", "setting": "[9]", "result": 20, "unit": "%"}, {"measurement": "Total Cell Count", "setting": "[9]", "result": 841}, {"measurement": "Population Apoptotic (%)", "setting": "[10]", "result": 46, "unit": "%"}, {"measurement": "Population Healthy Nuclei (%)", "setting": "[10]", "result": 78, "unit": "%"}, {"measurement": "Population Hoechst High Intensity Objects (%)", "setting": "[10]", "result": 5, "unit": "%"}, {"measurement": "Population Mitochondria Different-Phenotype (%)", "setting": "[10]", "result": 37, "unit": "%"}, {"measurement": "Population Mitotic Cells (%)", "setting": "[10]", "result": 53, "unit": "%"}, {"measurement": "Population Normal (%)", "setting": "[10]", "result": 94, "unit": "%"}, {"measurement": "Population Tubulin-Different-Phenotype (%)", "setting": "[10]", "result": 22, "unit": "%"}, {"measurement": "Total Cell Count", "setting": "[10]", "result": 635}, {"measurement": "Population Apoptotic (%)", "setting": "[11]", "result": 60, "unit": "%"}, {"measurement": "Population Healthy Nuclei (%)", "setting": "[11]", "result": 77, "unit": "%"}, {"measurement": "Population Hoechst High Intensity Objects (%)", "setting": "[11]", "result": 8, "unit": "%"}, {"measurement": "Population Mitochondria Different-Phenotype (%)", "setting": "[11]", "result": 88, "unit": "%"}, {"measurement": "Population Mitotic Cells (%)", "setting": "[11]", "result": 40, "unit": "%"}, {"measurement": "Population Normal (%)", "setting": "[11]", "result": 91, "unit": "%"}, {"measurement": "Population Tubulin-Different-Phenotype (%)", "setting": "[11]", "result": 73, "unit": "%"}, {"measurement": "Total Cell Count", "setting": "[11]", "result": 519}, {"measurement": "Population Apoptotic (%)", "setting": "[12]", "result": 78, "unit": "%"}, {"measurement": "Population Healthy Nuclei (%)", "setting": "[12]", "result": 78, "unit": "%"}, {"measurement": "Population Hoechst High Intensity Objects (%)", "setting": "[12]", "result": 10, "unit": "%"}, {"measurement": "Population Mitotic Cells (%)", "setting": "[12]", "result": 21, "unit": "%"}, {"measurement": "Population Normal (%)", "setting": "[12]", "result": 89, "unit": "%"}, {"measurement": "Population Tubulin-Different-Phenotype (%)", "setting": "[12]", "result": 71, "unit": "%"}, {"measurement": "Total Cell Count", "setting": "[12]", "result": 329}]}]}
